Measurements published in ChEMBL document CHEMBL1156789, “Design and synthesis of 5,5'-disubstituted aminohydantoins as potent and selective human beta-secretase (BACE1) inhibitors” (J Med Chem, 2010).

What was measured:
[1] = target: T1, Beta-secretase 2 (Homo sapiens, UniProt Q9Y5Z0); experiment: Inhibition of human BACE2 by FRET based peptide cleavage assay
T1 sequence (Q9Y5Z0 whole entry): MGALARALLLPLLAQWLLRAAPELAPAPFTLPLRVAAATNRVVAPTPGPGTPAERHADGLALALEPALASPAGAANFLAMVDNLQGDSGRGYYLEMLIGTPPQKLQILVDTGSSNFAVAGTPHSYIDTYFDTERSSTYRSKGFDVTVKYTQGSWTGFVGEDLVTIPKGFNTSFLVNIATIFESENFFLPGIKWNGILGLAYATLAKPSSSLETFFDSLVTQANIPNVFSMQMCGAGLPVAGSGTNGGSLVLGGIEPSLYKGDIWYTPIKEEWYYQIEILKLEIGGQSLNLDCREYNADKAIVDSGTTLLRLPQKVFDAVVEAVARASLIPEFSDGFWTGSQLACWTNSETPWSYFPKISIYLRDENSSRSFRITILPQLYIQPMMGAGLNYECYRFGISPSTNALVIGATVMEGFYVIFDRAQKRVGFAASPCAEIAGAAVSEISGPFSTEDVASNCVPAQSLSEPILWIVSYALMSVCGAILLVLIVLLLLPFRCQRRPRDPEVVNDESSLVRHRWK

[2] = target: T2, Cathepsin D (Homo sapiens, UniProt P07339); experiment: Inhibition of human cathepsin D by FRET based peptide cleavage assay
[3] = target: T3, Beta-secretase 1 (Homo sapiens, UniProt P56817); experiment: Inhibition of human BACE1 by FRET based peptide cleavage assay
[4] = target: T3, Beta-secretase 1; experiment: Inhibition of BACE1 expressed in CHOK1 cells coexpressing human recombinant wild type APP assessed as blockade of amyloid beta production by ELISA; type: cell-based, CHO-K1
[5] = target: T2, Cathepsin D; experiment: Inhibition of human cathepsin D at 100 uM by FRET based peptide cleavage assay
[6] = Dissociation constant, pKa of the compound; type: physicochemical
[7] = Inhibition of pepsin by FRET based peptide cleavage assay
[8] = target: T4, Renin (Homo sapiens, UniProt P00797); experiment: Inhibition of human recombinant renin by FRET based peptide cleavage assay
T4 sequence (P00797 whole entry): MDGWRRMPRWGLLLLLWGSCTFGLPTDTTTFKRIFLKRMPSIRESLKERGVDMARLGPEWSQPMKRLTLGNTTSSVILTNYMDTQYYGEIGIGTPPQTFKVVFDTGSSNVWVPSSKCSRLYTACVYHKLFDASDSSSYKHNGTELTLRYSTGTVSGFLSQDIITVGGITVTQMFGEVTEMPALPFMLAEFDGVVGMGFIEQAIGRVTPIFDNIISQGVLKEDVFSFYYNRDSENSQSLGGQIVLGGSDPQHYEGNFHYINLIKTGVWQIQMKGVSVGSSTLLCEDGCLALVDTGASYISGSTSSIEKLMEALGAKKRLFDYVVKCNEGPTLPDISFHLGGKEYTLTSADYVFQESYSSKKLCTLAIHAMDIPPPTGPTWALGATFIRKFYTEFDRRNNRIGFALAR

[9] = organism: Homo sapiens; experiment: Selectivity for human BACE1 over human BACE2
[10] = target: T5, Beta-secretase 2 (Homo sapiens) (UniProt Q9Y5Z0); details: 25 uM
T5 sequence (whole entry): T1 sequence (Q9Y5Z0 whole entry)

[11] = tested on: Mus musculus; experiment: Reduction in amyloid beta 40 level in Tg2576 mouse plasma at 100 mg/kg, po after 8 hrs; type: functional; parameters: scale not given: the % may be the effect or the level left
Outline: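 Tg2576 mice received a single acute oral dose. Plasma Aβ40 was measured 8 h after dosing.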

T2 sequence (P07339 65-162 limits assumed): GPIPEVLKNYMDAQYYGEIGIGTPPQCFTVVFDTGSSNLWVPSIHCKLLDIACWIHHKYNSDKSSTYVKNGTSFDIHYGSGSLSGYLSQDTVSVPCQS
T2 sequence (P07339 169-412 limits assumed): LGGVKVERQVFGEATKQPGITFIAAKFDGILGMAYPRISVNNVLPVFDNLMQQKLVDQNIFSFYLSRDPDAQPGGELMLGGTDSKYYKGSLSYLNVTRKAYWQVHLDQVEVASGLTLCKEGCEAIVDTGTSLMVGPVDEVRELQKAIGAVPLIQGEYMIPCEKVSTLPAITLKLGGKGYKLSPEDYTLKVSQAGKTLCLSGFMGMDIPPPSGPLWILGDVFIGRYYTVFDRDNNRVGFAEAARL
T3 sequence (P56817 whole entry): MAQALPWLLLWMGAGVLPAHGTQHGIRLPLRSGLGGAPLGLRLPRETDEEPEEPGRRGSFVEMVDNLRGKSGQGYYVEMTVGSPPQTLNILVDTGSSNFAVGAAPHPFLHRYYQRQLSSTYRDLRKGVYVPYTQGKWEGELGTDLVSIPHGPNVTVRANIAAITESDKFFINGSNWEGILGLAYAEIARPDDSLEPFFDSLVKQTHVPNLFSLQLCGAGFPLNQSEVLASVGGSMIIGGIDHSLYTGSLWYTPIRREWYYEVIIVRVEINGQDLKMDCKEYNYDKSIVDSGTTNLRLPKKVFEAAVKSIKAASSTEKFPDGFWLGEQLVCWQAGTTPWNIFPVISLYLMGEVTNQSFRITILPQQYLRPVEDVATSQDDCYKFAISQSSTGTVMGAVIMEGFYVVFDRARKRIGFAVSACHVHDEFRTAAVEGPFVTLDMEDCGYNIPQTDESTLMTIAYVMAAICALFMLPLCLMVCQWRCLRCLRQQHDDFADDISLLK

IC50 [1] [µM] | IC50 [2] [µM] | IC50 [3] [µM] | EC50 [4] [µM] | Compound | further results
1.72 |  | 3.1 | 3.35 | COc1ccc(C2(c3ccccc3)N=C(N)N(C)C2=O)cc1 (configuration not stated) | inhibition [5]: 3%
 |  |  |  | NC1=NC(c2ccccc2)(c2ccccc2)C2=NCCCN12 | pKa [6]: 7.6
2.51 | 4.43 |  |  | COc1ccc(-c2cccc(C3(c4ccc(OC(F)(F)F)cc4)N=C(N)N(C)C3=O)c2)cn1 (configuration not stated) | 
5.16 |  |  | 8.13 | CCN1C(=O)C(c2ccccc2)(c2ccccc2)N=C1N | inhibition [5]: 33%
5.04 | 26.2 | 1.36 | 2.83 | CN1C(=O)C(c2ccc(OC(F)(F)F)cc2)(c2cccc(-c3cncnc3)c2F)N=C1N (configuration not stated) | 
0.55 | 7.3 | 0.15 | 4.5 | COc1ccc(C2(c3cccc(-c4cccnc4)c3)N=C(N)N(C)C2=O)cc1C#N (configuration not stated) | 
87.2 |  |  | 23.5 | NC1=NC(c2ccccc2)(c2ccccc2)C(=O)N1 | inhibition [5]: 13%
0.3 | 8.3 |  |  | COc1ccc(C2(c3cccc(-c4cccnc4)c3)N=C(N)N(C)C2=O)cc1OC1CCCC1 (configuration not stated) | 
0.6 | 10.3 | 0.05 | 0.52 | CCOc1cc(C2(c3cccc(-c4cccnc4)c3)N=C(N)N(C)C2=O)ccc1OC (configuration not stated) | 
1.84 | 12.2 | 0.06 | 0.87 | COc1ccc(C2(c3cccc(-c4cccnc4)c3)N=C(N)N(C)C2=O)cc1OC(C)C (configuration not stated) | 
1 | 3.51 |  |  | COc1ccc(C2(c3cccc(-c4cccnc4)c3)N=C(N)N(C)C2=O)cc1C(F)(F)F (configuration not stated) | 
4.33 | 14.1 | 0.28 | 0.76 | CCc1cc(C2(C34CC5CC(CC(C5)C3)C4)N=C(N)N(C)C2=O)ccc1OC (configuration not stated) | Ratio IC50 [9]: 20
3.87 | 6.22 |  |  | CN1C(=O)C(c2ccc(OC(F)(F)F)cc2)(C23CC4CC(CC(C4)C2)C3)N=C1N (configuration not stated) | 
2.32 | 2.19 | 0.63 | 1.75 | COc1ccc(C2(c3ccc(C#N)c(-c4cccnc4)c3)N=C(N)N(C)C2=O)cc1C (configuration not stated) | 
1.59 | 14.3 |  |  | COc1ccc(C2(c3cccc(-c4cncnc4)c3)N=C(N)N(C)C2=O)cc1C (configuration not stated) | IC50 [7]: 33.3 µM; IC50 [8]: 42.3 µM
0.2 | 10.1 | 0.05 | 0.68 | CCCOc1cc(C2(c3cccc(-c4cccnc4)c3)N=C(N)N(C)C2=O)ccc1OC (configuration not stated) | 
0.23 | 13.4 |  |  | COc1ccc([C@]2(C34CC5CC(CC(C5)C3)C4)N=C(N)N(C)C2=O)cc1 | 
5.99 | 2.05 | 0.52 | 2.57 | COc1ncccc1-c1cccc(C2(c3ccc(OC(F)(F)F)cc3)N=C(N)N(C)C2=O)c1 (configuration not stated) | 
0.83 | 27.3 |  |  | CN1C(=O)C(c2ccccc2)(C23CC4CC(CC(C4)C2)C3)N=C1N (configuration not stated) | 
 |  |  |  | CN1C(=O)C(c2ccccc2)(c2ccccc2)N=C1N | IC50 [7]: 11.1 µM; IC50 [8]: 9.6 µM; pKa [6]: 5.7; inhibition [5]: 36%
73.6 | 13.1 |  |  | COc1ccc([C@@]2(C34CC5CC(CC(C5)C3)C4)N=C(N)N(C)C2=O)cc1C | 
1.19 |  | 3.47 | 5.9 | COc1cccc(C2(c3ccccc3)N=C(N)N(C)C2=O)c1 (configuration not stated) | inhibition [5]: 46%

IC50 [1] [µM] | IC50 [2] [µM] | IC50 [3] [µM] | EC50 [4] [µM] | Compound | further results
1.26 | 8.55 | 0.32 |  | CN1C(=O)C(c2ccc(OC(F)(F)F)cc2)(c2cc(F)cc(-c3cncnc3)c2)N=C1N (configuration not stated) | IC50 [7]: 35.1 µM; IC50 [8]: 13.8 µM
6.29 | 11.1 |  |  | COc1ccc(C2(C34CC5CC(CC(C5)C3)C4)N=C(N)N(C)C2=O)cc1C (configuration not stated) | IC50 [7]: 15 µM; IC50 [8]: 59.5 µM
7.54 | 2.33 |  |  | CN1C(=O)[C@@](c2ccc(OC(F)(F)F)cc2)(c2ccc(F)c(-c3cncnc3)c2)N=C1N | 
0.17 | 8.18 | 0.05 | 0.67 | CCCCOc1cc(C2(c3cccc(-c4cccnc4)c3)N=C(N)N(C)C2=O)ccc1OC (configuration not stated) | 
0.52 | 5.2 | 0.05 | 0.42 | COc1ccc(C2(c3cccc(-c4cccnc4)c3)N=C(N)N(C)C2=O)cc1F (configuration not stated) | 
0.42 | 69.2 | 2.5 | 6.97 | CN1C(=O)C(c2ccccc2)(c2cccc(Cl)c2)N=C1N (configuration not stated) | 
2.53 | 11.5 |  |  | CCOc1ccc(C2(C34CC5CC(CC(C5)C3)C4)N=C(N)N(C)C2=O)cc1 (configuration not stated) | 
9.97 | 11.6 |  |  | CN1C(=O)[C@](c2ccc(OC(F)(F)F)cc2)(c2ccc(F)c(-c3cncnc3)c2)N=C1N | 
 |  |  | 0.11 | COc1ccc(C2(c3cccc(-c4cccnc4F)c3)N=C(N)N(C)C2=O)cc1C (configuration not stated) | 
 | 23.1 |  |  | COc1ccc(C2(c3cccc(-c4cccnc4)c3)N=C(N)N(C)C2=O)cc1OC (configuration not stated) | 
1.84 | 38.2 | 2.25 | 2.13 | CN1C(=O)C(c2ccccc2)(c2ccc(Cl)cc2)N=C1N (configuration not stated) | 
9.69 | 4.18 |  |  | CN1C(=O)C(c2ccc(OC(F)(F)F)cc2)(c2ccc(F)c(-c3cncnc3)c2)N=C1N (configuration not stated) | 
 |  |  |  | COc1ccc(C2(c3cccc(-c4cccnc4)c3)N=C(N)N(C)C2=O)cc1C (configuration not stated) | IC50 [7]: 19.6 µM; IC50 [8]: 93.4 µM
0.56 | 6.28 |  |  | COc1ccc(C2(c3cccc(-c4cccnc4)c3)N=C(N)N(C)C2=O)cc1Cl (configuration not stated) | 
9.59 | 36.6 | 0.27 | 0.19 | COc1ccc(C2(C34CC5CC(CC(C5)C3)C4)N=C(N)N(C)C2=O)cc1OC (configuration not stated) | Ratio IC50 [9]: 20
0.96 | 1.87 |  |  | COc1ccc(C2(c3cccc(-c4cccnc4)c3)N=C(N)N(C)C2=O)cc1C1CCCC1 (configuration not stated) | 
0.68 | 15.3 |  |  | COc1ccc(C2(C34CC5CC(CC(C5)C3)C4)N=C(N)N(C)C2=O)cc1 (configuration not stated) | IC50 [7]: 14.4 µM; IC50 [8]: 53.3 µM
4.02 | 9.21 |  |  | COc1ccc([C@]2(C34CC5CC(CC(C5)C3)C4)N=C(N)N(C)C2=O)cc1C | 
0.96 | 2.47 |  |  | COc1ccc(C2(c3ccc(C)c(-c4cccnc4)c3)N=C(N)N(C)C2=O)cc1C (configuration not stated) | 
 | 20.8 |  |  | COc1ccc([C@@]2(C34CC5CC(CC(C5)C3)C4)N=C(N)N(C)C2=O)cc1 | inhibition [10]: 50%
0.5 | 10.9 |  |  | CN1C(=O)C(c2cccc(-c3cccnc3)c2)(c2ccc3c(c2)OCCO3)N=C1N (configuration not stated) | 
5.55 | 8.4 |  |  | CCCCOc1ccc(C2(C34CC5CC(CC(C5)C3)C4)N=C(N)N(C)C2=O)cc1 (configuration not stated) | 

Compound | IC50 [1] [µM] | IC50 [2] [µM] | IC50 [3] [µM] | EC50 [4] [µM] | further results
CN1C(=O)C(c2cccc(-c3cccnc3)c2)(c2ccc3c(c2)CCO3)N=C1N (configuration not stated) | 1.13 | 23.9 |  |  | 
COc1ccc(C2(c3ccc(F)c(-c4cncnc4)c3)N=C(N)N(C)C2=O)cc1C (configuration not stated) | 2.8 | 6.7 |  |  | IC50 [7]: 35.3 µM; IC50 [8]: 57.6 µM
COc1ccc(C2(c3ccc(F)c(-c4cccnc4F)c3)N=C(N)N(C)C2=O)cc1C (configuration not stated) | 1.84 | 2.41 |  |  | IC50 [7]: 66.3 µM; IC50 [8]: 23.2 µM
CN1C(=O)C(c2cccc(-c3cccnc3)c2)(c2ccc3c(c2)OCO3)N=C1N (configuration not stated) | 0.54 | 21.4 |  |  | 
COc1ccc([C@@]2(c3ccc(F)c(-c4cccnc4F)c3)N=C(N)N(C)C2=O)cc1C | 0.81 | 0.82 |  |  | Activity [11]: 69%
COc1ccc([C@]2(c3ccc(F)c(-c4cccnc4F)c3)N=C(N)N(C)C2=O)cc1C | 1.64 | 2.71 |  |  | 
